Assay results: ChEMBL document CHEMBL5712922, “Synergistic effects of type I PRMT and PARP inhibitors against non-small cell lung cancer cells” (Clin Epigenetics, 2021)
Where a name gives a salt, the structure may show the parent alone. Activity calls are given as the source filed them. The calls are words filed in the database; no cut-off is given here.

Columns and labels:
A549 [1] = assay: Induction of DNA damage in human A549 cells assessed as increase in stained cells at 2 uM for 7 days by gamma-H2AX analysis (reference value: 3.9%); format: functional; conditions: time 7 day
In short: (§1)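 A549 cells grown on coverslips under MTT treatment conditions (inhibitors replenished every 48 h) for 7 days with MS023 (0.2–2 µM) and/or BMN-673 (50 nM); fixed in 4% paraformaldehyde, Triton-permeabilized, stained with anti-γ-H2AX (1:1000, 16 h, 4 °C) and Alexa488 secondary, DAPI counterstain. ≥200 cells imaged; fraction with >5 foci reported; unpaired t tests.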

A549 [2] = assay: Induction of DNA damage in human A549 cells assessed as increase in stained cells at 0.2 uM for 7 days by gamma-H2AX analysis (reference value: 3.9%); format: functional; conditions: time 7 day; in short: as §1
HCC4006 [3] = assay: Antiproliferative against human HCC4006 cells expressing MTAP clone 2 assessed as […] treated for 7 days with replenishment of medium for every 48 hrs by MTT assay (reference value: 0.24 uM); format: functional, cell-based
In short: (§2)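 Parental, empty-vector (pLoc) or MTAP-re-expressing lentiviral clone cells (blasticidin 3 µg/ml selected) seeded day 0; MS023 (0.2–2 μM final) and/or BMN-673 (0.3–50 nM final) or DMSO added after 16 h, replenished with medium every 48 h. Day 7: MTT reagent 3 h at 37 °C, solvent, absorbance 590 nm; triplicates; percent death = 1 − (treated/DMSO).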

A549 [4] = assay: Antiproliferative against human A549 cells expressing MTAP clone 1 assessed as […] treated for 7 days with replenishment of medium for every 48 hrs by MTT assay (reference value: 4.4 uM); format: functional, cell-based; in short: as §2
SK-LU-1 [5] = assay: Antiproliferative against human SK-LU-1 cells expressing MTAP clone 1 assessed as […] treated for 7 days with replenishment of medium for every 48 hrs by MTT assay (reference value: 16.3 uM); format: functional, cell-based
SK-LU-1 [6] = assay: Antiproliferative against human SK-LU-1 cells expressing MTAP clone 2 assessed as […] treated for 7 days with replenishment of medium for every 48 hrs by MTT assay (reference value: 16.3 uM); format: functional, cell-based
A549 [7] = assay: Antiproliferative against human A549 cells expressing MTAP clone 2 assessed as […] treated for 7 days with replenishment of medium for every 48 hrs by MTT assay (reference value: 4.4 uM); format: functional, cell-based
A549 [8] = assay: Induction of DNA damage in human A549 cells at 2 uM for 7 days by gamma-H2AX analysis; format: functional, cell-based; conditions: time 7.0 day; in short: as §1
HCC4006 [9] = assay: Antiproliferative against human HCC4006 cells expressing MTAP clone 1 assessed as […] treated for 7 days with replenishment of medium for every 48 hrs by MTT assay (reference value: 0.24 uM); format: functional, cell-based; in short: as §2
A549 [10] = assay: Antiproliferative against human A549 cells assessed as reduction in cell viability at 16.5 uM for 24 hrs relative to control; format: functional
In short: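 A549 cells exposed to MS023 for 24 h in dose–response; viability read by flow cytometry with Viacount dye reagent distinguishing viable, pre-apoptotic and dead cells.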

A549 [11] = assay: Antiproliferative against human A549 cells assessed as viable cells pretreated with MS023 for 24 hrs followed by compound addition at 10 uM measured after for 24 hrs relative to control; conditions: A549, 24 h, read-out: Activity
A549 [12] = assay: Synergistic antiproliferative activity against human A549 cells pretreated with MS023 for 24 hrs followed by compound addition at 10 uM measured after for 24 hrs relative to control; format: functional
In short: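 A549 seeded 20K/well; next day 16.5 μM MS023 or DMSO for 24 h, then 181 epigenetic library drugs at 10 μM for 24 h. Viability by Viacount flow cytometry after trypsinization; heat-killed well as total death control. Synergy Index = (monotherapy viability × MS023 viability effect)/combination viability; also synergy percentage (1 − 1/SI)×100.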

Structure (SMILES) | viability at 10 µM (A549 [11]) [%] | Activity (A549 [12]) [%] | also measured
CC(C)Oc1ccc(-c2c[nH]cc2CN(C)CCN)cc1 |  |  | Activity (A549 [1]): 27.6%; Activity (A549 [2]): 19.6%; IC50 (HCC4006 [3]): 0.56 µM; IC50 (A549 [4]): 5.1 µM; IC50 (SK-LU-1 [5]): 36.7 µM; IC50 (SK-LU-1 [6]): 41 µM; IC50 (A549 [7]): 13.4 µM; Activity (A549 [8]): Active; IC50 (HCC4006 [9]): 0.47 µM; Activity (A549 [10]): 23%
Cc1ccc(S(=O)(=O)O)cc1.NC(=O)c1cccc2cn(-c3ccc([C@@H]4CCCNC4)cc3)nc12 | 54.2 | 11 | 
COC1CCN(C(=O)c2cc(Cc3n[nH]c(=O)c4ccccc34)ccc2F)CC1 [AZD2461] | 54.2 | 67 | 
NC(=O)c1ccc(I)c([N+](=O)[O-])c1 [INIPARIB] | 54.2 | 15 | 
O=C(c1cc(Cc2n[nH]c(=O)c3ccccc23)ccc1F)N1CCN(C(=O)C2CC2)CC1 [OLAPARIB] | 54.2 | 48 | 
CC(C)N(C[C@H]1O[C@@H](n2cnc3c(N)ncnc32)[C@H](O)[C@@H]1O)[C@H]1C[C@@H](CCc2nc3cc(C(C)(C)C)ccc3[nH]2)C1 [PINOMETOSTAT] | 54.2 |  | 
COc1cccc2c1C(=O)c1c(O)c3c(c(O)c1C2=O)C[C@@](O)(C(=O)CO)C[C@@H]3O[C@H]1C[C@H](N)[C@H](O[C@@H]2CCCCO2)[C@H](C)O1 [PIRARUBICIN] | 54.2 |  | 
CN(C)CC(=O)Nc1ccc2[nH]c(=O)c3ccccc3c2c1.Cl [PJ34] | 54.2 | 21 | 
CCCCc1nc2cc(/C=C/C(=O)NO)ccc2n1CCN(CC)CC [PRACINOSTAT] | 54.2 |  | 
CCN(CC)CCNC(=O)c1ccc(N)cc1 [PROCAINAMIDE HYDROCHLORIDE] | 54.2 |  | 
O=c1c(O)c(-c2ccc(O)c(O)c2)oc2cc(O)cc(O)c12 [QUERCETIN] | 54.2 |  | 
Cn1cc(CNCC2CCN(c3ncc(C(=O)NO)cn3)CC2)c2ccccc21 [QUISINOSTAT HYDROCHLORIDE] | 54.2 |  | 
CN(C)Cc1ccc(S(=O)(=O)n2ccc(/C=C/C(=O)NO)c2)cc1 [RESMINOSTAT] | 54.2 |  | 
Oc1ccc(/C=C/c2cc(O)cc(O)c2)cc1 [RESVERATROL] | 54.2 |  | 
O=C(CCCCCCNC(=O)c1cnc(N(c2ccccc2)c2ccccc2)nc1)NO [RICOLINOSTAT] | 54.2 |  | 
Cc1nc(C(=O)NCC(=O)O)c(O)c2ccc(Oc3ccccc3)cc12 [ROXADUSTAT] | 54.2 |  | 
CNCc1ccc(-c2[nH]c3cc(F)cc4c3c2CCNC4=O)cc1 [RUCAPARIB] | 54.2 | 24 | 
